Measured values from different studies.
Each line is one published result; the experiments were not run side by side. Values after ≈ are worked out from the molar mass of the structure shown.

COc1ccc(N2CCN(C(=O)/C=C/c3ccc4c(c3)C=CC(C)(C)O4)CC2)cc1  viability (rat Primary cortical neuron; cell growth or viability, MTT; 1 µM, 12 h): 75%
C=CCCCCCCCCC(=O)C(F)(F)P(=O)(O)O  MIC (Enterococcus faecalis; microbial growth; ATCC33186): > 200 mg/L
COc1cccc(NC(=O)/C=C/c2ccc3c(c2)C=CC(C)(C)O3)c1  viability (rat Primary cortical neuron; cell growth or viability, MTT; 1 µM, 12 h): 87%
CCCCCC/C=C\CCCCCCCCCC(=O)CP(=O)(O)O  MIC (Enterococcus faecalis; microbial growth; ATCC33186): 12.5 mg/L (≈ 34.7 µM)
COc1c(C)c2c(c(O)c1C/C=C(\C)CCC(=O)O)C(=O)OC2  IC50 (Human coronavirus 229E; viral replication; Calu-3): 2.11 µM
O=C(CCCCC1CCCCC1)NP(=O)(O)O  MIC (Enterococcus faecalis; microbial growth; ATCC33186): > 200 mg/L
CCC(CC)COC(=O)[C@H](C)N[P@](=O)(OC[C@H]1O[C@@](C#N)(c2ccc3c(N)ncnn23)[C@H](O)[C@@H]1O)Oc1ccccc1  IC50 (Human coronavirus 229E; viral replication; Calu-3): 0.11 µM
Cc1cccc(CSc2nccc(OCCOc3cc(=O)oc4ccccc34)n2)c1  inhibition (Human coronavirus 229E; cytopathic effect; A549; 25 µM): 58.1%
CC[C@H](C)C[C@H](C)CCCCCCCCC(=O)N[C@H]1C[C@@H](O)[C@@H](NCCN)NC(=O)[C@@H]2[C@@H](O)CCN2C(=O)[C@H]([C@H](O)CCN)NC(=O)[C@H]([C@H](O)[C@@H](O)c2ccc(O)cc2)NC(=O)[C@@H]2C[C@@H](O)CN2C(=O)[C@H]([C@@H](C)O)NC1=O  MIC50 (Aspergillus fumigatus; microbial growth, broth dilution; MF5668): 0.016 mg/L (≈ 0.0146 µM)
Nc1ncnc2c([C@@H]3N[C@H](CO)[C@@H](O)[C@H]3O)c[nH]c12  inhibition (Japanese encephalitis virus; viral replication, inhibitor; Vero 76; 9.5 µM): 9.8%
O=C(Cc1ccc2ccccc2c1)N[C@@H](Cc1ccccc1)C(=O)N[C@H](Cc1ccccc1)C(=O)N[C@@H](Cc1ccc(OP(=O)(O)O)cc1)C(=O)O  IC50 (HeLa; cell growth or viability, MTT; 48 h): > 500 µM
COC1=C2C[C@@H](C)C[C@H](OC)[C@H](O)[C@@H](C)/C=C(\C)[C@H](OC(N)=O)[C@@H](OC)/C=C\C=C(/C)C(=O)NC(=CC1=O)C2=O  IC50 (Human coronavirus 229E; viral replication; Calu-3): 8.71 µM
NC(=O)c1ncn([C@@H]2O[C@H](CO)[C@@H](O)[C@H]2O)n1  IC50 (Human coronavirus 229E; viral replication; Huh7.5): 25.1 µM
CC1(C)C=Cc2cc(/C=C/C(=O)Nc3ccccc3)ccc2O1  viability (rat Primary cortical neuron; cell growth or viability, MTT; 1 µM, 12 h): 73%
O=C(CCCCC1CCCCC1)CP(=O)(O)O  MIC (Enterococcus faecalis; microbial growth; ATCC33186): > 200 mg/L
CCOC(=O)C1=C[C@@H](OC(CC)CC)[C@H](NC(C)=O)[C@@H](N)C1  inhibition (Human coronavirus 229E; cytopathic effect; A549; 50 µM): 72.8%
CCCCCCCC(=O)NP(=O)(O)O  MIC (Enterococcus faecalis; microbial growth; ATCC33186): > 200 mg/L
O=c1cc(OCCCOc2ccnc(SCc3ccc(F)cc3)n2)c2cc(F)ccc2o1  inhibition (Human coronavirus 229E; cytopathic effect; A549; 6.25 µM): 34.9%
